Laboratory results from ChEMBL document CHEMBL1153758, “Synthesis and anti-osteoporotic evaluation of certain 3-amino-2-hydroxypropoxyisoflavone derivatives” (Eur J Med Chem, 2009).
The source made the active and inactive calls. No cut-off for these calls is given here.

Key:
RAW264.7 [1] = test: Antiosteoporotic activity in mouse RAW264.7 cells assessed as inhibition of RANKL-stimulated osteoclastogenesis by TRAP assay; type: functional, cell-based; details: for EC50: read-out: ED50 (the source's name)
Method in brief: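 RAW 264.7 cells were seeded at 10^3 cells per well with 100 ng/mL RANKL and cultured 5 days at 37 °C in 5% CO2, with fresh RANKL-containing medium added on day 3. TRAP activity was read as conversion of 4 mmol/L α-naphthyl phosphate to α-naphthol in the presence of 2 mol/L L-tartrate, by absorbance at 405 nm.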

[2] = system: adipose-derived stem cells (Homo sapiens); test: Cytotoxicity against human adipose-derived stem cells assessed as decrease in cell viability; details: hADSC
MADS = test: Osteogenic effect on human MADS cells assessed as extracellular matrix calcification at 10 uM after 13 days by using alizarin red S dye; type: functional, cell-based
Method in brief: (§1)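 Cells were induced in osteo-induction medium (low-glucose DMEM, 10% FBS, 0.1 µM dexamethasone, 10 mM β-glycerophosphate, 100 µM L-ascorbic 2-phosphate) for 7–14 days. Compounds were added at a final 10 µM from 10 mM DMSO stocks (0.1% DMSO), with DMSO-matched controls.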

RAW264.7 [3] = test: Cytotoxicity against mouse RAW264.7 cells at 10 uM after 3 days by MTT assay; type: cell-based; details: raw264.7, 72 h
Method in brief: (§2)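 Compounds came from 10 mM DMSO stocks, diluted fresh in medium to a final 10 µM (0.1% DMSO), with vehicle-matched DMSO controls. After treatment, MTT ([…] in PBS) was added for 4 h. Formazan was then dissolved in DMSO for 0.5 h and read at 570 nm, expressed as % of control.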

[4] = Cytotoxicity against mouse D1 cells at 10 uM after 3 days by MTT assay; type: cell-based; details: d1, 72 h; method in brief: as §2
MC3T3-E1 = test: Osteogenic effect on mouse MC3T3-E1 cells assessed as extracellular matrix calcification at 10 uM after 12 days by using alizarin red S dye; type: functional, cell-based; method in brief: as §1
[5] = Selectivity ratio for osteogenic effect of 3-(3,4-dimethoxyphenyl)-7-(oxiran-2-ylmethoxy)-4H-chromen-4-one on MC3T3-E1 cells to osteogenic effect of ipriflavone on MC3T3-E1 cells; type: functional, Mus musculus
D1 = test: Osteogenic effect on mouse D1 cells assessed as extracellular matrix calcification at 10 uM after 7 days by using alizarin red S dye; type: functional, cell-based; method in brief: as §1
[6] = Cytotoxicity against human ADSC at 10 uM after 3 days by MTT assay; details: 72 h; method in brief: as §2
[7] = Selectivity ratio for osteogenic effect of 3-(4-(3-(cyclohexylamino)-2-hydroxypropoxy)phenyl)-7-methoxy-4H-chromen-4-one on MC3T3-E1 cells to osteogenic effect of ipriflavone on MC3T3-E1 cells; type: functional, Mus musculus

COc1ccc2c(=O)c(-c3ccc(OCC(O)CNC4CC4)cc3)coc2c1 (stereo not given)
IC50 (RAW264.7 [1]): 4.85 µM

COc1ccc(-c2coc3cc(OCC4CO4)ccc3c2=O)cc1OC (stereo not given)
IC50 (RAW264.7 [1]): 0.56 µM
EC50 (RAW264.7 [1]): 0.56 µM
Activity [2]: 60%
Activity (MADS): Active
Activity (RAW264.7 [3]): Non-toxic
Activity [4]: Non-toxic
Activity (MC3T3-E1): Active
Selectivity ratio [5]: 10
Activity (D1): Active

O=c1cc(-c2ccccc2)oc2cc(O)c(O)c(O)c12 [BAICALEIN]
IC50 (RAW264.7 [1]): 13 µM

COc1ccc(-c2coc3cc(OCC(O)CNC4CCCCC4)ccc3c2=O)cc1OC (stereo not given)
IC50 (RAW264.7 [1]): 4.17 µM

O=C(c1ccc(OCCN2CCCCC2)cc1)c1c(-c2ccc(O)cc2)sc2cc(O)ccc12 [RALOXIFENE]
Activity (MADS): Active
Activity [6]: Non-toxic

COc1ccc2c(=O)c(-c3ccc(OCC4CO4)cc3)coc2c1 (stereo not given)
IC50 (RAW264.7 [1]): 6.39 µM

CC(C)Oc1ccc2c(=O)c(-c3ccccc3)coc2c1 [IPRIFLAVONE]
Activity (MADS): Active
Activity [6]: Non-toxic

COc1ccc2c(=O)c(-c3ccc(OCC(O)CNC4CCCCC4)cc3)coc2c1 (stereo not given)
EC50 (RAW264.7 [1]): 2.28 µM
Activity (MADS): Active
Activity (RAW264.7 [3]): Non-toxic
Activity [4]: Non-toxic
Activity [6]: Non-toxic
Activity (MC3T3-E1): Active
Selectivity ratio [7]: 10
Activity (D1): Active
